Source: PubChem BioAssay
This is one part of a sample in which hits are shown more often than they occur.
INS-1E ATP HTS: preserves ATP levels in cytokine-treated INS-1E cells; INS-1E cytokine-induced death, ATP luminescence, 48 h; normalised: neutral wells 0, positive control 100; protection from cytokine-induced ATP loss, % at 10 µM; 0.1% of 20,000 active; AID 488910;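 active means mean replicate protection from cytokine-induced ATP loss at least 50% and at least 75% of replicates each reaching 50%; inconclusive means meets only one of the two criteria, mean or replicate share; inactive means fails both the mean and replicate share criteria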
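Assay system – rat INS-1E insulinoma cell line · Quantity – 8000 cells per well · Buffer or medium – RPMI without phenol red, 5% FBS · Schedule – 48 h co-treatment, 10 min post-lysis read · Technique – luminescent ATP assay (CellTiter-Glo)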
T cruzi intra: blocks T. cruzi growth inside host cells. AID 651903. activity score (inhibition), % at 5.01 µM. intracellular Trypanosoma cruzi in host cells, plate reader. 4.9% of 22,000 active; in the data active means activity score above about 55%; inconclusive means no clear call, values can overlap the other calls;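 further: parasites and compound incubated about four days before reading; 0% = median of neutral control wells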
YB-1 expression: YB-1 expression inhibition; U2OS, qRT-PCR YB-1 vs CDIP delta delta Cp, 16 h; active compounds read high; zero = DMSO, each unit about twofold; delta delta Cp (YB-1 minus CDIP) (concentration not given with the values); 0.37% of 30,000 active;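 active means delta delta Cp rounded down to an integer at or above 3, about 3 SD of DMSO wells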;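 further: higher means less YB-1 transcript or more CDIP transcript relative to DMSO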
* marks the source's active call; other numbers are inactive results; u = inconclusive; x = not tested or not shown.

SMILES	INS-1E ATP HTS	T cruzi intra	YB-1 expression
C[C@H](CO)N1C[C@H](C)[C@H](CN(C)C(=O)Nc2ccc(F)cc2)Oc2c(NC(=O)Nc3cccc4ccccc34)cccc2C1=O	-102	71*	-0.093
Cc1ccc(S(=O)(=O)N(C)C[C@H]2OCCCC[C@@H](C)Oc3ccc(NC(=O)NC(C)C)cc3C(=O)N([C@H](C)CO)C[C@@H]2C)cc1	4	-19	-0.15
CCCN(CCC)C(=O)c1cccc2c1-c1ccccc1C2=O	x	x	0.051
O=C1OCc2cc3cccc(O[C@@H]4O[C@H](CO[C@@H]5OC[C@@H](O)[C@H](O)[C@H]5O)[C@@H](O)[C@H](O)[C@H]4O)c3c(O)c21	x	x	-0.057
C[C@H]1CN([C@@H](C)CO)C(=O)Cc2cc(NS(=O)(=O)c3ccccc3)ccc2O[C@@H]1CN(C)Cc1ccc(C(F)(F)F)cc1	11	67*	0.18
C[C@@H]1CN([C@H](C)CO)C(=O)c2cccc(NC(=O)Nc3ccc(F)cc3)c2O[C@H]1CN(C)Cc1ccc(C(F)(F)F)cc1	-31	31	0.13
Clc1ccc(-c2cnc3n2CCC3)cc1Cl	x	x	-0.22
C[C@@H]1CN([C@H](C)CO)C(=O)c2cc(NC(=O)Nc3ccc(C(F)(F)F)cc3)ccc2O[C@H]1CN(C)Cc1ccc(C(=O)Nc2ccccc2N)cc1	-13	57*	-0.22
NCCOc1ccc(Cl)cc1	x	x	-0.012
O=S(=O)(CCSc1ccc(C(F)(F)F)cn1)c1ccc(OC(F)(F)F)cc1	x	x	-0.17
C[C@@H]1CCCCO[C@@H](CN(C)C(=O)Nc2ccc(F)cc2)[C@@H](C)CN([C@H](C)CO)C(=O)c2cc(NC(=O)Nc3ccc(C(F)(F)F)cc3)ccc2O1	-4	64*	-0.37
C[C@H]1CN([C@@H](C)CO)C(=O)Cc2cc(NS(=O)(=O)c3ccccc3)ccc2O[C@@H]1CN(C)Cc1ccccc1	9	0	0.12
Cc1ccc(S(=O)(=O)Nc2ccc3c(c2)CC(=O)N([C@H](C)CO)C[C@@H](C)[C@@H](CN(C)Cc2ccc(C(F)(F)F)cc2)O3)cc1	-10	61*	-0.28
C[C@H]1CN([C@@H](C)CO)C(=O)Cc2cc(NS(=O)(=O)c3ccc(Cl)cc3)ccc2O[C@@H]1CN(C)Cc1ccc(C(F)(F)F)cc1	5	72*	-0.35
CC(C)(C)C(=O)Nc1c(Cl)sc2nccc(=O)n12	x	x	-0.61
Cc1ccc(N2C3=C(C(=O)CC(C)(C)C3)C(c3cccs3)C3=C2CC(C)(C)CC3=O)cc1C	x	x	0.073
C[C@H](CO)N1C[C@H](C)[C@H](CN(C)Cc2ccccc2)Oc2ccc(N(C)C)cc2CC1=O	-2	4	-0.21
O=C(COc1ccc(Cl)cc1)CC(=O)c1ccc(Cl)cc1	x	x	-0.32
C[C@@H]1CN([C@H](C)CO)C(=O)Cc2cc(NS(C)(=O)=O)ccc2O[C@@H]1CN(C)Cc1ccc(Cl)c(Cl)c1	-13	28	-0.16
Cc1cc(/C=C2/SC(=O)N(C(C)C)C2=O)c(C)n1-c1ccncc1	x	x	9.6*
O=C(NCC12CC3CC(CC(C3)C1)C2)c1ccccc1	x	x	-0.22
O=c1c(-c2ccc(O)cc2)coc2cc(OC3OC(CO)C(O)C(O)C3O)cc(O)c12 (stereo unspecified)	x	x	-0.35
C[C@@H]1CN([C@@H](C)CO)C(=O)c2cccc(NC(=O)Nc3ccc4c(c3)OCO4)c2O[C@@H]1CN(C)Cc1ccc(C(=O)Nc2ccccc2N)cc1	22	54	-0.34
COc1ccc(N=C(CCCN2C(=O)c3ccccc3C2=O)C2=C(O)CC(C)(C)CC2=O)cc1	x	x	-0.037
C[C@@H]1CCCCO[C@@H](CN(C)Cc2ccc(C(=O)O)cc2)[C@@H](C)CN([C@H](C)CO)C(=O)c2cc(NC(=O)Nc3ccc(C(F)(F)F)cc3)ccc2O1	3	-5	-0.57
SMILES	INS-1E ATP HTS	T cruzi intra	YB-1 expression
C[C@@H]1CCCCO[C@@H](CN(C)CC2CCCCC2)[C@@H](C)CN([C@H](C)CO)C(=O)c2cc(NC(=O)Nc3ccc4c(c3)OCO4)ccc2O1	-25	58*	-0.093
O=S(=O)(/C=C/c1ccccc1)Nc1ccccc1	x	x	0.023
C[C@H]1CN([C@@H](C)CO)C(=O)c2cccc(NC(=O)Nc3ccc4c(c3)OCO4)c2O[C@@H]1CN(C)Cc1ccc(C(=O)Nc2ccccc2N)cc1	10	68*	-0.54
C[C@H](CO)N1C[C@H](C)[C@H](CN(C)Cc2ccccc2)Oc2ccc(NS(=O)(=O)c3ccc(Cl)cc3)cc2CC1=O	18	-25	0.0039
O=C(N/N=C/c1ccc(O)c(O)c1O)c1ccccc1O	-19	57*	-0.1
CCC(C)C1=NN(C(=O)c2ccccc2)C(O)(C(=O)OC)C1 (stereo unspecified)	x	x	0.58
C[C@H](CO)N1C[C@H](C)[C@H](CN(C)C(=O)Nc2ccc(C(F)(F)F)cc2)Oc2ccc(NC(=O)Nc3ccc(C(F)(F)F)cc3)cc2C1=O	-20	74*	-0.074
Cc1ccc(S(=O)(=O)Nc2ccc3c(c2)CC(=O)N([C@H](C)CO)C[C@H](C)[C@H](CN(C)Cc2ccc(-c4ccccc4)cc2)O3)cc1	-4	8	0.027
C[C@H]1CN([C@@H](C)CO)C(=O)c2cccc(NC(=O)c3ccncc3)c2O[C@H]1CN(C)C(=O)Nc1ccc(F)cc1	7	64*	-0.17
C[C@@H]1CCCCO[C@@H](CN(C)C(=O)c2ccccc2)[C@@H](C)CN([C@H](C)CO)C(=O)c2cc(NC(=O)Nc3ccccc3)ccc2O1	10	-9	-0.43
C[C@@H]1CCCCO[C@@H](CN(C)Cc2ccc(C(=O)Nc3ccccc3N)cc2)[C@@H](C)CN([C@H](C)CO)C(=O)c2cc(NC(=O)Nc3ccc(F)cc3)ccc2O1	-3	9	0.097
C[C@@H]1CN([C@H](C)CO)C(=O)c2cccc(NC(=O)c3ccncc3)c2O[C@@H]1CN(C)Cc1ccc2c(c1)OCO2	-6	-8	0.28
CC1Oc2ccccc2OC1(O)c1ccc(Br)cc1 (stereo unspecified)	x	x	-0.39
C[C@H](CO)N1C[C@H](C)[C@H](CN(C)S(=O)(=O)c2ccc(F)cc2)Oc2ccc(NC(=O)Nc3ccc(C(F)(F)F)cc3)cc2C1=O	x	14	0.32
C[C@@H]1CN([C@@H](C)CO)C(=O)c2cc(NC(=O)Nc3ccc(C(F)(F)F)cc3)ccc2O[C@@H]1CN(C)Cc1ccc(C(F)(F)F)cc1	-62	52	-0.32
CSC1=N/C(=C\c2ccc(Cl)cc2)C(=O)N1CCc1c[nH]c2ccccc12	x	x	-0.094
COc1cccc(CN2c3cccc4cccc(c34)S2(=O)=O)c1	x	x	-0.12
Cc1ccc(S(=O)(=O)N(c2cc(C)nn2C)S(=O)(=O)c2ccc(C)cc2)cc1	x	x	-0.9
C[C@@H]1CCCCO[C@H](CN(C)C(=O)Nc2ccccc2)[C@@H](C)CN([C@H](C)CO)C(=O)c2cc(NC(=O)Nc3ccc(C(F)(F)F)cc3)ccc2O1	-44	70*	0.48
